MC4R barr agon = agonists of human melanocortin 4 receptor (MC4R) beta-arrestin | U2OS MC4R beta-arrestin complementation, luminescence; percent of melanotan II response, DMSO zero | 360,000 compounds, 0.98% hits | activation, % at 8.9 µM | P32245;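 active = activation above a per-plate cutoff, the mean activation of sample wells on that plate plus 3 SD, cut at about 8% in these data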
HTR2A ag = mouse HTR2A agonism via beta-arrestin recruitment. 360,000 compounds, 0.66% hits. P35363. CHO-K1 mHTR2A beta-arrestin complementation, luminescence; percent of 30 µM serotonin response. activation, % at 7.6 µM;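 active = activation above a run cutoff, the mean activation of all tested compounds plus 3 SD, cut at about 14% in these data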;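 note: 0% = plate median of compound wells and 100% = 30 µM serotonin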
AHR act = activators of human aryl hydrocarbon receptor. AID 2796. activation, % at 5 µM. AHR-responsive luciferase reporter cells, luminescence. P35869. 320,000 compounds, 2.5% hits; in the data active = activation above about 47%;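 note: 0% = vehicle wells and 100% = reference agonist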
MC4R antagonist = antagonists of human melanocortin 4 receptor (MC4R). MC4R-expressing cells, MTII-stimulated cAMP, LANCE TR-FRET. inhibition, % at 6.5 µM. 360,000 compounds, 0.48% hits;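 active = inhibition above its plate's cutoff, the mean of tested wells on that plate plus 3 SD, cut at about 29% in these data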;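 note: 0% = Melanotan II alone and 100% = Melanotan II plus saturating MCL0020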
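material = U2OS cells stably expressing human melanocortin 4 receptor (MC4R) | also added = Melanotan II challenge | dosing = single nominal compound dose of 6.5 µM | detection = TR-FRET with Eu-cAMP and labeled anti-cAMP, 671 nm | replication = singlicate | timing = compound 30 min, challenge 1 h, detection 1 h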
FXN GAA850 act = frataxin GAA850 promoter activation | HEK293 lucGAA850 FXN promoter luciferase reporter, 24 h; percent of 10 µM SAHA response | activation, % at 6 µM | 360,000 compounds, 0.56% hits;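 active = activation above the average of all compounds screened plus 3 SD, cutoff fixed separately per campaign, cut at about 7.5% in these data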;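 note: 0% = DMSO wells and 100% = 10 µM SAHA wells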
* = called active by the depositor. Only some compounds are listed: those with a hit (about 4.7% of all), similar ones and a draw of the others.

What do the screens show for `C[C@@H]1CN([C@H](C)CO)C(=O)c2cc(-c3ccc(C(=O)N(C)C)cc3)cnc2O[C@@H]1CN(C)C(=O)c1cccnc1`?
MC4R barr agon: -1.4; HTR2A ag: 0.2; MC4R antagonist: 7.8; FXN GAA850 act: 0.1

What do the screens show for `CCCN(C)C[C@H]1OCc2cnnn2CCCC(=O)N([C@H](C)CO)C[C@@H]1C`?
HTR2A ag: 3.7

How did CC(=O)N1N=C(c2c(-c3ccccc3)c3cc(C)ccc3[nH]c2=O)CC1c1ccco1 (centres undefined) do in these assays?
MC4R barr agon: -0.8; HTR2A ag: 2.9; AHR act: 6.1; MC4R antagonist: 14.8; FXN GAA850 act: -0.2

Results for COc1ccc(C)cc1NC(=O)C(OC(=O)CNC(=O)c1cccc(F)c1)c1ccccc1 (centres undefined) ?
MC4R barr agon: 2.6; HTR2A ag: 0.9; AHR act: 72.0*; MC4R antagonist: 6.3; FXN GAA850 act: 0.1

Results for CCc1nnc(N/N=C/c2ccccc2Cl)n1N ?
MC4R barr agon: -0.9; HTR2A ag: -0.5; AHR act: 52.8*; MC4R antagonist: 0.3; FXN GAA850 act: 1.8

Results for O=C1/C(=C/c2ccc(N3CCCC3)cc2)NC(=S)N1C1CC1 ?
MC4R barr agon: 1.3; HTR2A ag: 3.4; AHR act: 3.1; MC4R antagonist: 2.8; FXN GAA850 act: 0.8

Results for COC(=O)C(=N/Nc1ccccc1C(=O)OC)/C(C)=N/O ?
MC4R barr agon: 8.8*; HTR2A ag: 5.8; AHR act: 1.2; MC4R antagonist: -0.8; FXN GAA850 act: -1.2

Results for CCCCNC(=O)C1(C)CCN1C(=O)c1csnn1 (centres undefined) ?
MC4R barr agon: -0.6; HTR2A ag: 0.6; MC4R antagonist: 1.1; FXN GAA850 act: -0.3

Results for Oc1[nH]c2ccc(Br)cc2c1N=Nc1ccc(F)cc1 ?
MC4R barr agon: -1.7; HTR2A ag: 3.4; AHR act: 61.6*; MC4R antagonist: -3.8; FXN GAA850 act: 0.8

How did COc1ccc(Nc2nc3ccccc3n3cnnc23)cc1 do in these assays?
MC4R barr agon: 2.2; HTR2A ag: -1.0; AHR act: 71.7*; MC4R antagonist: -5.6; FXN GAA850 act: -0.5

Results for COc1ccc(Nc2cc(Nc3cc(OC)c(OC)c(OC)c3)ncn2)cc1 ?
MC4R barr agon: -1.3; HTR2A ag: -5.4; AHR act: 59.3*; MC4R antagonist: -38.4; FXN GAA850 act: 3.9

How did COc1cccc(N(C(=O)c2cnccn2)C(C(=O)NC2CCCCC2)c2ccc(Cl)cc2)c1 (centres undefined) do in these assays?
MC4R barr agon: -1.5; HTR2A ag: 0.2; AHR act: 5.9; MC4R antagonist: 3.1; FXN GAA850 act: 3.0

Results for COc1cccc(/C=N/Nc2nc3ccccc3n3cnnc23)c1O ?
MC4R barr agon: -1.9; HTR2A ag: -5.4; AHR act: -4.9; MC4R antagonist: -16.5; FXN GAA850 act: 5.3

Results for CC1=C(C(=O)N(C(C)C)C(C)C)CC(CC(=O)NCc2ccco2)C(=O)N1Cc1ccccc1 (centres undefined) ?
HTR2A ag: -3.2

Results for CC(C)OCCCn1c(SCC(=O)Nc2ccccc2C(F)(F)F)nc2nccnc2c1=O ?
MC4R barr agon: 0.0; HTR2A ag: -0.5; AHR act: -1.5; MC4R antagonist: 3.4; FXN GAA850 act: 0.1

Results for O=C(CN(c1ccc(Cl)cc1)S(=O)(=O)c1ccccc1)N1CCN(c2ccccc2)CC1 ?
MC4R barr agon: 9.1*; HTR2A ag: 0.4; AHR act: -1.8; MC4R antagonist: 12.3; FXN GAA850 act: 0.4

How did CCOc1ncccc1C(=O)Nc1ccc2c(C)cc(=O)oc2c1 do in these assays?
MC4R barr agon: 0.1; HTR2A ag: 2.4; AHR act: 45.2; MC4R antagonist: 0.4; FXN GAA850 act: 3.0

How did COc1ccc(NC(=O)/C(C#N)=C\c2ccc(Br)o2)cc1 do in these assays?
MC4R barr agon: 2.6; HTR2A ag: -0.7; AHR act: 42.5; MC4R antagonist: 1.1; FXN GAA850 act: 3.1

Results for COc1ccc(NC(=O)Nc2cc3oc4ccccc4c3cc2OC)cc1 ?
MC4R barr agon: -0.4; HTR2A ag: -6.9; AHR act: 73.6*; MC4R antagonist: 6.2; FXN GAA850 act: 0.3

How did Cc1ccc(NC2CCCN(C(=O)c3cccnc3)C2)cc1C (centres undefined) do in these assays?
MC4R barr agon: -0.6; HTR2A ag: -3.4; AHR act: 47.7*; MC4R antagonist: 9.3; FXN GAA850 act: 0.0

Results for C=CCOc1ccccc1CNCCNC(=O)c1nonc1N ?
MC4R barr agon: -0.4; HTR2A ag: -0.4; AHR act: 1.9; MC4R antagonist: 3.3; FXN GAA850 act: -2.0

How did CCCC(C)C(=O)Nc1nc(C)c(-c2csc(Nc3cc(OC)ccc3OC)n2)s1 (centres undefined) do in these assays?
MC4R barr agon: 0.4; HTR2A ag: -0.1; AHR act: 73.9*; MC4R antagonist: 9.5; FXN GAA850 act: -1.5

What do the screens show for `Nc1ccc(S(=O)(=O)c2ccc(N3CCOCC3)c(N)c2)cc1`?
MC4R barr agon: -0.5; HTR2A ag: 1.9; MC4R antagonist: 4.9; FXN GAA850 act: 3.5

Results for Cn1c(/C=C/c2ccc(Cl)cc2)nc2ccccc2c1=O ?
MC4R barr agon: 9.0*; HTR2A ag: -3.2; AHR act: 48.8*; MC4R antagonist: -1.2; FXN GAA850 act: 6.5

What do the screens show for `COc1ccc(C(=O)Nc2ccc3cn[nH]c3c2)c(OC)c1`?
MC4R barr agon: 3.5; HTR2A ag: 1.1; AHR act: 56.1*; MC4R antagonist: -3.0; FXN GAA850 act: 2.6

Results for CCn1c(-c2cccnc2Cl)nc2cc(Cl)c(Cl)cc21 ?
MC4R barr agon: 0.0; HTR2A ag: -4.4; AHR act: 51.8*; MC4R antagonist: 10.5; FXN GAA850 act: 5.2

What do the screens show for `O=C(Cc1ccccc1[N+](=O)[O-])Nc1ccc2c(c1)OCO2`?
MC4R barr agon: -2.5; HTR2A ag: 5.4; AHR act: 61.4*; MC4R antagonist: 6.3; FXN GAA850 act: 3.9

Results for Cc1ccc(C2=N/C(=C/N3CCOCC3)C(=O)O2)cc1 ?
MC4R barr agon: 1.2; HTR2A ag: 4.0; AHR act: 57.2*; MC4R antagonist: 9.3; FXN GAA850 act: 3.3

How did O=C(Nc1ccc2c3c(cccc13)CC2)c1ccccc1 do in these assays?
MC4R barr agon: 0.3; HTR2A ag: -2.6; MC4R antagonist: 3.8; FXN GAA850 act: 0.5

What do the screens show for `CCN(CC)C(=O)CSc1nc(N)c(C#N)c(-c2cccs2)c1C#N`?
MC4R barr agon: 1.1; HTR2A ag: -2.8; AHR act: 77.0*; MC4R antagonist: 10.7; FXN GAA850 act: -2.7

How did CN(N)c1nc(-c2ccccc2)cc(-c2ccccc2)n1 do in these assays?
MC4R barr agon: -0.2; HTR2A ag: 1.1; AHR act: 66.3*; MC4R antagonist: -2.1; FXN GAA850 act: 2.6
